Experimental data taken from ChEMBL document CHEMBL1146123, “Kinesin spindle protein (KSP) inhibitors. Part 2: the design, synthesis, and characterization of 2,4-diaryl-2,5-dihydropyrrole inhibitors of the mitotic kinesin KSP” (Bioorg Med Chem Lett, 2006).

How the values were obtained:
A2780 = experiment: Mitotic arrest in A2780 cells; assay type: functional, cell-based; details: Homo sapiens
Outline: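 Mitosis-specific nucleolin phosphorylation read-out. Total nucleolin is captured on streptavidin paramagnetic beads carrying biotinylated anti-nucleolin antibody 4E2, and detected by electrochemiluminescence of a Tris-bipyridyl label. Cells were treated for 16 h with a 7-point, half-log dilution series. EC50 is the average of at least two independent determinations.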

[1] = target: T1, Kinesin-like protein KIF11 (Homo sapiens, UniProt P52732); experiment: Inhibition of KSP
T1 sequence (P52732 whole entry): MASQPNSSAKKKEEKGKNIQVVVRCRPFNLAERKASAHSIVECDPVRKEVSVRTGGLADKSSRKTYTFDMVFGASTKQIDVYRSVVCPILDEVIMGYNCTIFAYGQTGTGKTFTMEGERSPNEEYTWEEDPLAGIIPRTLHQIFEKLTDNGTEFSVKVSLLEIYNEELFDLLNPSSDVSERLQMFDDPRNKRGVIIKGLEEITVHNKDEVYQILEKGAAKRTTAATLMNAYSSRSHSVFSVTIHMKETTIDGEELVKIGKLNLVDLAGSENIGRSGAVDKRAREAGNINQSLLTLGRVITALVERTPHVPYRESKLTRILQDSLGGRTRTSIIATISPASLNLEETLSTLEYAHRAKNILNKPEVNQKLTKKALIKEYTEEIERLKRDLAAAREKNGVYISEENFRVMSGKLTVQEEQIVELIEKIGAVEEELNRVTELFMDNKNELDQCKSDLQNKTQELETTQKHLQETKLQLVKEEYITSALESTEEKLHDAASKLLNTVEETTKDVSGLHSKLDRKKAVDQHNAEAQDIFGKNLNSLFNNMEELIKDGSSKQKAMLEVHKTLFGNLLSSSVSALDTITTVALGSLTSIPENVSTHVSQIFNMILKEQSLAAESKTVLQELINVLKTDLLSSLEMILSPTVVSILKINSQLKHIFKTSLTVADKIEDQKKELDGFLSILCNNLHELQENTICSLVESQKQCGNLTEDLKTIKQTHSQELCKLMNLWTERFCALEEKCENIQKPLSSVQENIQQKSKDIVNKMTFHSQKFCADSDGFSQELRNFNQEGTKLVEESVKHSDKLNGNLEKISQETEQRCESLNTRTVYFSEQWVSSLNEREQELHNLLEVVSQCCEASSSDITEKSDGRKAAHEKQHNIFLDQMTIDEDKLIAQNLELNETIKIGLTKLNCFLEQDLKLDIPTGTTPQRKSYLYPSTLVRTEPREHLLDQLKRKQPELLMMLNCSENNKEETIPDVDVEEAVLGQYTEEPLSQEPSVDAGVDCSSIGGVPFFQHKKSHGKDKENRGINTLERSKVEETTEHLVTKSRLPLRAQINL

[2] = Volume distribution in dog at 0.4 mg/kg, iv; assay type: ADME, organism-based, Canis lupus familiaris; design: dose 0.4 mg/kg, route intravenous; details: in vivo, read-out: Vdss
Outline: (§1)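 Single intravenous dose; rats at 1.0 mg/kg (n = 4), dogs at 0.4 mg/kg (n = 4), monkeys at 0.4 mg/kg (n = 3). Plasma clearance (mL/min/kg), steady-state volume of distribution (Vdss, L/kg) and half-life (h) taken from the plasma concentration profile.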

[3] = Half life in monkey at 0.4 mg/kg, iv; assay type: ADME, organism-based, Macaca mulatta; design: dose 0.4 mg/kg, route intravenous; details: rhesus monkey, in vivo; outline: as §1
[4] = Plasma clearance in rat at 1 mg/kg, iv; assay type: ADME, organism-based; design: dose 1 mg/kg, route intravenous; outline: as §1
[5] = Half life in rat at 1 mg/kg, iv; assay type: ADME, organism-based; design: dose 1 mg/kg, route intravenous; details: in vivo; outline: as §1
[6] = Plasma clearance in dog at 0.4 mg/kg, iv; assay type: ADME, organism-based, Canis lupus familiaris; design: dose 0.4 mg/kg, route intravenous; outline: as §1
[7] = Half life in dog at 0.4 mg/kg, iv; assay type: ADME, organism-based, Canis lupus familiaris; design: dose 0.4 mg/kg, route intravenous; details: in vivo; outline: as §1
[8] = Aqueous solubility at pH 5; assay type: physicochemical; details: aqueous solution
[9] = Volume distribution in rat at 1 mg/kg, iv; assay type: ADME, organism-based; design: dose 1 mg/kg, route intravenous; details: in vivo, read-out: Vdss; outline: as §1
[10] = Volume distribution in monkey at 0.4 mg/kg, iv; assay type: ADME, organism-based, Macaca mulatta; design: dose 0.4 mg/kg, route intravenous; details: rhesus monkey, in vivo, read-out: Vdss; outline: as §1
[11] = Plasma clearance in monkey at 0.4 mg/kg, iv; assay type: ADME, organism-based, Macaca mulatta; design: dose 0.4 mg/kg, route intravenous; details: rhesus monkey; outline: as §1
[12] = target: Voltage-gated inwardly rectifying potassium channel KCNH2 (Homo sapiens, UniProt Q12809); experiment: Inhibitory activity against human hERG receptor expressed in HEK cells
Voltage-gated inwardly rectifying potassium channel KCNH2, sequence (Q12809 whole entry): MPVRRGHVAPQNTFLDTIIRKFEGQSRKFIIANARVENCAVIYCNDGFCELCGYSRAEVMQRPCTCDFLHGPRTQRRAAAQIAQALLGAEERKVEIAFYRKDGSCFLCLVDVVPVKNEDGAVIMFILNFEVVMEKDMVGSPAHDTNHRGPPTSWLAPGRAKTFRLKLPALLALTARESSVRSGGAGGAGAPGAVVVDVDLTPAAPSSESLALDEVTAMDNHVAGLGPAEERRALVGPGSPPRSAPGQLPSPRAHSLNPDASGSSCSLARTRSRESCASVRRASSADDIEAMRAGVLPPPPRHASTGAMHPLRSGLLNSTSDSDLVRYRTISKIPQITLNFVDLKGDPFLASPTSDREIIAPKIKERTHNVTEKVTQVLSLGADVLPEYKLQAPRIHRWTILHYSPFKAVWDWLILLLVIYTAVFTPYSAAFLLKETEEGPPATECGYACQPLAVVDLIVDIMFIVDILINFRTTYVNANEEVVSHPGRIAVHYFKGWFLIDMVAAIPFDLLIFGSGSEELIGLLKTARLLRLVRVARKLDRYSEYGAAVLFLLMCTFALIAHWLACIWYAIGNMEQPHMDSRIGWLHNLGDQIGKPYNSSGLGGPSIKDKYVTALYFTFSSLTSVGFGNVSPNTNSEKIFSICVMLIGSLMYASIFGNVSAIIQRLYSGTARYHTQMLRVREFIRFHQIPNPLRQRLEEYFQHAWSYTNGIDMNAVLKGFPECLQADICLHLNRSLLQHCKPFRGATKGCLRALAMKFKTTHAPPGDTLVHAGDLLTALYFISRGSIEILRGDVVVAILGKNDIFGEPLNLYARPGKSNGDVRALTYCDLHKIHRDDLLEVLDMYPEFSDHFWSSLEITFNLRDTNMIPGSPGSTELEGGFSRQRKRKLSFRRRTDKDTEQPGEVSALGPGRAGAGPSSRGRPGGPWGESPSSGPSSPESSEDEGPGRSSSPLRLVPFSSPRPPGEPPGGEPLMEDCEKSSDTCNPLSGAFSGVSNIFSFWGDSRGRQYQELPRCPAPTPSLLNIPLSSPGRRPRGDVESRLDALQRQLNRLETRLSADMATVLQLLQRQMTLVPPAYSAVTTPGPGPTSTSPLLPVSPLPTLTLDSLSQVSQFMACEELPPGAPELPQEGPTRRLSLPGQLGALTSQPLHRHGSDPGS

CC(C)(C)[C@H](NC(=O)OCCO)C(=O)N1CC(c2cc(F)ccc2F)=C[C@H]1c1ccccc1 gave an EC50 (A2780) of 13 nM and an IC50 [1] of 7.4 nM.

Compound CC(C)(CN)C(=O)N1CC(c2cc(F)ccc2F)=C[C@H]1c1ccccc1 has an EC50 (A2780) of 11 nM and an IC50 [1] of 5.2 nM.

CC(C)[C@@H](N)C(=O)N1CC(c2cc(F)ccc2F)=C[C@H]1c1ccccc1 showed an IC50 [1] of 3100 nM.

In the case of CC(C)(C)[C@H](N)C(=O)N1CC(c2cc(F)ccc2F)=C[C@H]1c1ccccc1, the EC50 (A2780) is reported as 7.1 nM and the IC50 [1] is reported as 2.7 nM.

With N[C@H](C(=O)N1CC(c2cc(F)ccc2F)=C[C@H]1c1ccccc1)C1CC1 the Vd [2] was 3.8 L/kg, the half-life [3] was 4.5 h and the EC50 (A2780) was 8.6 nM. It also gave a clearance [4] of 40 mL/min/kg, a half-life [5] of 1.4 h and a clearance [6] of 23 mL/min/kg. For the same compound, the half-life [7] was 2.3 h, the solubility [8] was over 10000 µg/mL and the Vd [9] was 4.4 L/kg. It also gave a Vd [10] of 7.4 L/kg and a clearance [11] of 21 mL/min/kg.

In the case of CN(C(=O)N1CC(c2cc(F)ccc2F)=C[C@H]1c1ccccc1)C1CCNCC1, the EC50 (A2780) is reported as 6.8 nM and the solubility [8] is reported as over 10000 µg/mL.

With CC(=O)N1CCC(N(C)C(=O)N2CC(c3cc(F)ccc3F)=C[C@H]2c2ccccc2)CC1 the EC50 (A2780) was 69 nM and the IC50 [1] was 50 nM.

CC(C)[C@H](N)C(=O)N1CC(c2cc(F)ccc2F)=C[C@H]1c1ccccc1 gave an EC50 (A2780) of 12 nM and an IC50 [1] of 3.6 nM.

With O=C([C@@H](O)C1CC1)N1CC(c2cc(F)ccc2F)=C[C@H]1c1ccccc1 the EC50 (A2780) was 20 nM, the IC50 [1] was 11 nM and the IC50 [12] was 11000 nM.

With CN(CCCN)C(=O)N1CC(c2cc(F)ccc2F)=C[C@H]1c1ccccc1 the EC50 (A2780) was 44 nM and the IC50 [1] was 16 nM.

Compound CN(C)C(=O)N1CC(c2cc(F)ccc2F)=C[C@@H]1c1ccccc1 has an IC50 [1] of over 50000 nM.

Compound CC(=O)N1CC(c2cc(F)ccc2F)=CC1c1ccccc1 (racemic) has an IC50 [1] of 4000 nM.

For CC(C)(C)C(=O)N1N=C(c2cc(F)ccc2F)CC1c1ccccc1 (racemic), the IC50 [1] was 113 nM.

With CC(C)(C)C(=O)N1CC(c2cc(F)ccc2F)=CC1c1ccccc1 (racemic) the IC50 [1] was 85 nM.
